The record followed here is ChEMBL document CHEMBL1153549 (Antimicrob Agents Chemother, 2008).

In brackets after ≈: the same amount, converted by molar mass. Activity calls are given as the source filed them. The calls are words filed in the database; no cut-off is given here.

The nature of series [1]: Drug level in alveolar macrophage of healthy human undergoing fiber-optic bronchoscopy at 10 mg/kg, iv once daily for 3 days measured at 24 after start of infusion by validated liquid chromatography. To be noted: alveolar macrophages, read-out: Drug uptake. The arrangement: dose 10 mg/kg, route intravenous. In kind it is ADME, organism-based.
Series [2] in a line: Plasma concentration in healthy human undergoing fiber-optic bronchoscopy at 10 mg/kg, iv once daily for 3 days measured at 12 hrs after start of infusion by validated liquid chromatography. In kind it is ADME, organism-based. Further details: dose 10 mg/kg, route intravenous.
Series [3] in a line: Plasma concentration in healthy human undergoing fiber-optic bronchoscopy at 10 mg/kg, iv once daily for 3 days measured at 24 hrs after start of infusion by validated liquid chromatography. The class given is ADME, organism-based. The arrangement: dose 10 mg/kg, route intravenous.
A short description of series [4]: Ratio of drug level in alveolar macrophage to plasma of healthy human undergoing fiber-optic bronchoscopy at 10 mg/kg, iv once daily for 3 days measured at 12 hrs after start of infusion. To be noted: alveolar macrophages / plasma.
Series [5] is described as follows: Ratio of drug level in alveolar macrophage to plasma of healthy human undergoing fiber-optic bronchoscopy at 10 mg/kg, iv once daily for 3 days measured at 24 hrs after start of infusion. To be noted: alveolar macrophages / plasma.
Series [6] concerns Staphylococcus aureus. Kind of series: Antibacterial activity against methicillin-resistant Staphylococcus aureus ATCC 33591 by CLSI broth microdilution method. The class given is functional. In a few lines: (§1)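 MICs by CLSI reference broth microdilution in cation-adjusted Mueller-Hinton broth. For daptomycin testing, the medium was supplemented with 50 mg/liter Ca2+.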
Series [7] deals with Staphylococcus aureus. The experiment in a line: Antibacterial activity against methicillin-resistant Staphylococcus aureus ATCC 33591 by standard checkerboard method in presence of 0.2 to 1 mg/ml pulmonar surfactant. In kind it is functional, organism-based. In a few lines: (§2)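 Checkerboard combination of antibiotic with pulmonary surfactant (Survanta) by CLSI broth microdilution in cation-adjusted Mueller-Hinton broth. The top surfactant level was 1 mg/ml, a 25-fold dilution of Survanta. For daptomycin, the broth carried 50 mg/liter Ca2+.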

Series [8] has as its system Streptococcus pneumoniae. Kind of series: Antibacterial activity against Streptococcus pneumoniae ATCC 49619 by standard checkerboard method in presence of 0.2 to 1 mg/ml pulmonar surfactant. The class given is functional, organism-based. In a few lines:
(§3)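 CLSI broth microdilution in cation-adjusted Mueller-Hinton broth combined with checkerboard of drug against pulmonary surfactant up to 1 mg/ml (25-fold dilution of Survanta); 50 mg/liter Ca2+ added for daptomycin only. Ratios of activity with vs without surfactant given as median and range of two separate experiments.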

In series [9] the test system is Homo sapiens. The experiment in a line: Toxicity in healthy human at 10 mg/kg, iv once daily for 3 days by clinical laboratory test. In kind it is organism-based. The arrangement: dose 10 mg/kg, route intravenous. Particulars: in vivo, 72 h. Put shortly:
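Safety monitored by physical examinations, electrocardiographs and clinical laboratory tests (hematology, serum chemistry, urinalysis) at screening and specified times during 3 days of 10 mg/kg 1-h IV infusions.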

The subject of series [10] is Homo sapiens. The experiment in a line: Toxicity in healthy human assessed as pulmonar inflammation at 10 mg/kg, iv once daily for 3 days. Particulars: in vivo, 72 h. In kind it is organism-based. The arrangement: dose 10 mg/kg, route intravenous.
In series [11] the test system is Homo sapiens. Kind of series: Toxicity in healthy human assessed as pulmonar infection at 10 mg/kg, iv once daily for 3 days. In kind it is organism-based. The arrangement: dose 10 mg/kg, route intravenous. To be noted: in vivo, 72 h.
Series [12] can be described thus: AUC (0 to 24) in epithelial lining fluid of healthy human at 10 mg/kg, iv once daily for 3 days. The class given is ADME, organism-based. The arrangement: time < 24 hr, dose 10 mg/kg, route intravenous. To be noted: in vivo, 24 h.
For another series, the system named is Mus musculus. The experiment in a line: fAUC (0 to 24) in mouse pneumonia model at 40 mg/kg. Particulars: in vivo. Further details: dose 40 mg/kg. The class given is ADME, organism-based.
In series [13] the test system is Homo sapiens. The experiment in a line: Toxicity in healthy human at 10 mg/kg/day infused over 1 hr. The class given is organism-based. To be noted: in vivo.
For series [14], the system named is Staphylococcus aureus. The experiment in a line: Antibacterial activity against methicillin-resistant Staphylococcus aureus. The class given is functional.
Series [15] concerns Staphylococcus aureus. The experiment in a line: Antibacterial activity against methicillin-susceptible Staphylococcus aureus. The class given is functional. Put shortly:
as §1

Series [16] relates to Streptococcus pneumoniae. Kind of series: Antibacterial activity against […] Streptococcus pneumoniae. In kind it is functional. Put shortly: as §1
Series [17] is described as follows: Cmax in healthy human at 10 mg/kg, iv once daily for 3 days measured at 24 after start of infusion. The arrangement: dose 10 mg/kg, route intravenous. The class given is ADME, organism-based. To be noted: in vivo. In a few lines:
(§4)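 Plasma from healthy adults given 10 mg/kg IV over 60 min daily for 3 days, sampled before infusions 1 and 3 and 1, 2, 4, 6, 8, 12, 24 h after the third; validated LC-MS/MS (LLOQ 0.25 μg/ml). Noncompartmental analysis: Cmax, Tmax, Cmin observed; AUC0-24 linear trapezoidal; kel by log-linear regression; t1/2 = 0.693/kel; CL = dose/AUC0-24.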

Series [18] can be described thus: Tmax in healthy human at 10 mg/kg, iv once daily for 3 days measured at 24 after start of infusion. To be noted: in vivo. Further details: dose 10 mg/kg, route intravenous. The class given is ADME, organism-based. In a few lines: as §4
Series [19] in a line: Terminal half life in healthy human at 10 mg/kg, iv once daily for 3 days measured at 24 after start of infusion. In kind it is ADME, organism-based. Further details: dose 10 mg/kg, route intravenous. Particulars: in vivo, read-out: beta t1/2 (converted). Put shortly: as §4
Series [20] in a line: Clearance at steady state in healthy human at 10 mg/kg, iv once daily for 3 days measured at 24 after start of infusion. The class given is ADME, organism-based. The arrangement: dose 10 mg/kg, route intravenous. To be noted: in vivo, read-out: CLss (converted). In a few lines: as §4
A short description of series [21]: Mean residence time in healthy human at 10 mg/kg, iv once daily for 3 days measured at 24 after start of infusion. Further details: dose 10 mg/kg, route intravenous. In kind it is ADME, organism-based. Particulars: in vivo. In a few lines:
as §4

Series [22] can be described thus: Cmin in healthy human at 10 mg/kg, iv once daily for 3 days measured at 24 after start of infusion. Further details: dose 10 mg/kg, route intravenous. To be noted: in vivo, read-out: Cmin. In kind it is ADME, organism-based. In a few lines: as §4
Series [23] is described as follows: Drug level in epithelial lining fluid of healthy human undergoing fiber-optic bronchoscopy at 10 mg/kg, iv once daily for 3 days measured at 8 hrs after start of infusion by validated liquid chromatography. In kind it is ADME, organism-based. The arrangement: dose 10 mg/kg, route intravenous. To be noted: read-out: Drug uptake.
Series [24] is described as follows: Drug level in epithelial lining fluid of healthy human undergoing fiber-optic bronchoscopy at 10 mg/kg, iv once daily for 3 days measured at 24 hrs after start of infusion by validated liquid chromatography. The arrangement: dose 10 mg/kg, route intravenous. Particulars: read-out: Drug uptake. In kind it is ADME, organism-based.
Series [25] is described as follows: Drug level in alveolar macrophage of healthy human undergoing fiber-optic bronchoscopy at 10 mg/kg, iv once daily for 3 days measured at 8 hrs after start of infusion by validated liquid chromatography. The class given is ADME, organism-based. Further details: dose 10 mg/kg, route intravenous. Particulars: alveolar macrophages, read-out: Drug uptake.
A short description of series [26]: Drug level in alveolar macrophage of healthy human undergoing fiber-optic bronchoscopy at 10 mg/kg, iv once daily for 3 days measured at 12 after start of infusion by validated liquid chromatography. The class given is ADME, organism-based. Further details: dose 10 mg/kg, route intravenous. To be noted: alveolar macrophages, read-out: Drug uptake.
Series [27] relates to Streptococcus pneumoniae. Kind of series: Antibacterial activity against Streptococcus pneumoniae.
Series [28] concerns Homo sapiens. The experiment in a line: Plasma protein binding in healthy human undergoing fiber-optic bronchoscopy at 10 mg/kg, iv once daily for 3 days. Particulars: read-out: PPB (converted).
The subject of series [29] is Staphylococcus aureus. The experiment in a line: Antibacterial activity against methicillin-resistant Staphylococcus aureus ATCC 33591 by standard checkerboard method in presence of pulmonar surfactant and 50 mg/liter Ca2+. The class given is functional, organism-based. In a few lines:
as §2

Series [30] relates to Streptococcus pneumoniae. Kind of series: Antibacterial activity against Streptococcus pneumoniae ATCC 49619 by standard checkerboard method in presence of pulmonar surfactant and 50 mg/liter Ca2+. In kind it is functional, organism-based. In a few lines: as §3
The subject of series [31] is Staphylococcus aureus. The experiment in a line: Ratio of antibacterial activity against methicillin-resistant Staphylococcus aureus ATCC 33591 in presence of 1 mg/ml pulmonar surfactant and 50 mg/liter Ca2+ to antibacterial against methicillin-resistant Staphylococcus aureus ATCC 33591. In kind it is functional. In a few lines: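 Broth microdilution in cation-adjusted Mueller-Hinton broth (plus 50 mg/liter Ca2+ for daptomycin), with versus without 1 mg/ml pulmonary surfactant (Survanta). Reported as the median and range of activity ratios from two separate experiments.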

Series [32] has as its system Streptococcus pneumoniae. The experiment in a line: Ratio of antibacterial activity against Streptococcus pneumoniae ATCC 49619 in presence of 1 mg/ml pulmonar surfactant and 50 mg/liter Ca2+ to antibacterial against Streptococcus pneumoniae ATCC 49619. In kind it is functional. Put shortly: as §3

Usually Kp stands for the ratio of the level in a tissue or fluid to that in plasma or blood. The MIC90 is an inhibitory concentration at the 90% level, which refers to growth in some studies and to a panel of isolates in others. By Cmax is commonly meant the highest concentration seen after dosing. By Tmax is commonly meant the time at which the peak concentration occurs. What is called MRT is the average time that molecules of a dose stay in the body. As for `CCCCCCCCCCNCCN[C@@]1(C)C[C@H](O[C@H]2[C@H](Oc3c4cc5cc3Oc3ccc(cc3Cl)[C@@H](O)[C@@H](NC(=O)[C@@H](CC(C)C)NC)C(=O)N[C@@H](CC(N)=O)C(=O)N[C@H]5C(=O)N[C@H]3C(=O)N[C@H](C(=O)N[C@H](C(=O)O)c5cc(O)c(CNCP(=O)(O)O)c(O)c5-c5cc3ccc5O)[C@H](O)c3ccc(c(Cl)c3)O4)O[C@H](CO)[C@@H](O)[C@@H]2O)O[C@@H](C)[C@H]1O` [TELAVANCIN], the results for the concentration at 72 h in [1], in series [22] and in series [26] were 42000 ng/mL, 8110 ng/mL and 45000 ng/mL, respectively. For the same compound, the concentration at 12 h in series [2] was determined as 22900 ng/mL. In addition, the figures for the concentration at 24 h in [3] and in series [24] were 7280 ng/mL and 900 ng/mL, respectively. For the same compound, the Kp at 12 h in series [4] was 1.93. For the same compound, the Kp at 24 h in series [5] was determined as 6.67. The Activity was 0.5 µg/mL in the series with Staphylococcus aureus [6]; “Non-toxic” in the series on Homo sapiens [9]; “Non-toxic” with Homo sapiens [10]; “Non-toxic” with Homo sapiens [11]; “Non-toxic” with Homo sapiens [13]. The result with Staphylococcus aureus [7] and with Streptococcus pneumoniae [8] was Active. Moreover, in series [12], the AUC was determined as 45 µg/h/mL. Moreover, the fAUC with Mus musculus was 52.3 µg/h/mL. The MIC90 against Staphylococcus aureus [14] was 0.5 µg/mL (≈ 0.285 µM); against Staphylococcus aureus [15], 0.5 µg/mL (≈ 0.285 µM); in the series on Streptococcus pneumoniae [16], 0.03 µg/mL (≈ 0.0171 µM); against Streptococcus pneumoniae [27], 0.03 µg/mL (≈ 0.0171 µM). For the same compound, in series [17], the peak level (Cmax) was 116000 ng/mL. Besides, the Tmax in [18] stood at 1 h. In addition, the half-life in series [19] is 7.41 h. In series [20], the clearance was 0.217 mL/min/kg. The compound further registered an MRT in series [21] of 9.42 h. Besides, the figures for the concentration at 8 h in series [23] and in series [25] were 3700 ng/mL and 19000 ng/mL, respectively. Besides, the fraction unbound at 72 h in the series with Homo sapiens [28] is 0.1.

For `CN[C@H](CC(C)C)C(=O)N[C@H]1C(=O)N[C@@H](CC(N)=O)C(=O)N[C@H]2C(=O)N[C@H]3C(=O)N[C@H](C(=O)N[C@H](C(=O)O)c4cc(O)cc(O)c4-c4cc3ccc4O)[C@H](O)c3ccc(c(Cl)c3)Oc3cc2cc(c3O[C@@H]2O[C@H](CO)[C@@H](O)[C@H](O)[C@H]2O[C@H]2C[C@](C)(N)[C@H](O)[C@H](C)O2)Oc2ccc(cc2Cl)[C@H]1O`, the result with Staphylococcus aureus [7] and with Streptococcus pneumoniae [8] was Active.

`CCCCCCCCCC(=O)N[C@@H](Cc1c[nH]c2ccccc12)C(=O)N[C@H](CC(N)=O)C(=O)N[C@@H](CC(=O)O)C(=O)N[C@@H]1C(=O)NCC(=O)N[C@@H](CCCN)C(=O)N[C@@H](CC(=O)O)C(=O)N[C@H](C)C(=O)N[C@@H](CC(=O)O)C(=O)NCC(=O)N[C@H](CO)C(=O)N[C@@H]([C@H](C)CC(=O)O)C(=O)N[C@@H](CC(=O)c2ccccc2N)C(=O)O[C@@H]1C`: the outcome with Staphylococcus aureus [29] and in the series on Streptococcus pneumoniae [30] was inactive. Further, the Ratio was 32 in the series with Staphylococcus aureus [31] and 128 with Streptococcus pneumoniae [32].

For `CO/N=C(\C(=O)N[C@@H]1C(=O)N2C(C(=O)O)=C(CSc3nc(=O)c(O)nn3C)CS[C@H]12)c1csc(N)n1`, the outcome with Staphylococcus aureus [7] and in the series on Streptococcus pneumoniae [8] was Active.
